# Shown are actives, neighbours in structure and some others; about 2.2% of the full set was active somewhere.
# CXCR6 inh – CXCR6 (human) receptor inhibition; AID 602244; inhibition, % at 20 µM; 360,000 compounds, 0.36% hits; CHO-K1 PathHunter CXCR6 beta-arrestin, luminescence; O00574; in the data active = inhibition above about 34%, passing the limit was not always enough;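 also: antagonist mode with CXCL16 agonist at 10 nM final; 0% = 10 nM CXCL16 with DMSO and 100% = unstimulated wells without agonist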
# m5-HT2A agonist – agonists of mouse serotonin 5-HT2A receptor (HTR2A); P35363; CHO-K1 mHTR2A beta-arrestin complementation, luminescence; percent of 30 µM serotonin response; activation, % at 7.6 µM; 360,000 compounds, 0.66% hits;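 active = activation above a run cutoff, the mean activation of all tested compounds plus 3 SD, cut at about 14% in these data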;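 also: 0% = plate median of compound wells and 100% = 30 µM serotonin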
# Target sequence (P35363 whole entry, looked up): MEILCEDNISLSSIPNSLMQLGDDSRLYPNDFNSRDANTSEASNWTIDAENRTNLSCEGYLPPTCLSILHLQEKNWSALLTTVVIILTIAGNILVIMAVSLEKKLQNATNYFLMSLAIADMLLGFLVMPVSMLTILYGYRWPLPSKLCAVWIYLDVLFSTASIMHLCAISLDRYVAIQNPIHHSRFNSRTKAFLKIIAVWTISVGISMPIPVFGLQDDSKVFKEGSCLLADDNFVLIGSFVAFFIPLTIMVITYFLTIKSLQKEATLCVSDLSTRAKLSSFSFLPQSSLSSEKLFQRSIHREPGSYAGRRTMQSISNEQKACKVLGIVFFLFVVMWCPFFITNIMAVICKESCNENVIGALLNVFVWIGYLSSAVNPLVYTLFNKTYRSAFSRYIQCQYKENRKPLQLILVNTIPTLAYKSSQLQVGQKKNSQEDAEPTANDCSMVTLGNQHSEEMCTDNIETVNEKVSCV
# APJ antag – antagonists of human APJ apelin receptor; P35414; CHO-K1 APJ beta-arrestin complementation, luminescence; inhibition, % at 20 µM; 330,000 compounds, 0.32% hits; AID 2521;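 active = inhibition above about 40% at 20 µM, limit read from the data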;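 also: cells challenged with 10 nM apelin-13 agonist together with compound; plate controls were apelin-13 plus DMSO wells for no effect and DMSO wells lacking apelin-13 for full effect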
# CCR6 antagonist – antagonists of human CCR6 receptor; AID 493098; inhibition, % at 20 µM; 340,000 compounds, 0.49% hits; CHO-K1 CCR6 PathHunter beta-arrestin, luminescence, CCL20-stimulated;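 active = compounds whose inhibition of the agonist-driven luminescence signal at 20 µM reaches about 50%, limit read from the data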;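 also: cells stimulated with CCL20 at 14 nM final; plate controls were DMSO with CCL20 for no effect and DMSO without agonist for full effect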
# EBI2 block – EBI2 (human) antagonism | P32249 | EBI2 beta-arrestin recruitment, luminescence, 7a,25-OHC stimulated | inhibition, % at 5 µM | 360,000 compounds, 0.81% hits | AID 651636; in the data active = inhibition above about 38%;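 also: enzyme fragment complementation signal reports receptor beta-arrestin coupling in cells; 0% = agonist plus DMSO wells and 100% = wells without agonist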
# APJ agonist – APJ receptor agonism. CHO-K1 APJ PathHunter beta-arrestin, luminescence; 0% DMSO wells, 100% apelin. 330,000 compounds, 0.11% hits. activation, % at 20 µM;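 active = activation more than six SD over the plate average, tested at 20 µM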;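 also: 0% = DMSO alone and 100% = apelin-13 at 10 nM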
#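 Assay system: CHO-K1 cells stably expressing ProLink-tagged human APJ and arrestin–beta-gal acceptor. Compound dosing: 20 µM single point, 1% DMSO. Times: 16-18 h seeding, 90 min dark compound exposure, 60 min detection. Detection: beta-gal luminescence. Evaluation: APJ–arrestin association signal. Controls: negative DMSO alone, positive Apelin-13 at 10 nM.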
# EBI2 conf – EBI2 (human) antagonism, single concentration confirmation; EBI2 beta-arrestin luminescence, 7a,25-OHC antagonism; shares compounds with EBI2 block; inhibition, % at 5 µM; 2,400 compounds, 29% hits;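 active = inhibition of at least 50%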
# EBI2 agonist – activates EBI2, counter-screen for EBI2 antagonists | shares compounds with EBI2 block | 2,400 tested, under 10 active | EBI2-expressing cells, agonist mode, luminescence, 60 min; 0% vehicle, 100% 7α,25-dihydroxycholesterol control | AID 652000 | activation, % at 5 µM;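 active = activation of at least 50%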
# bGal cs – counter-screen for EBI2 antagonists: E. coli beta-galactosidase inhibition | shares compounds with EBI2 block | purified beta-galactosidase, luminescent Galacton Star, 15 min | inhibition, % at 5 µM | 2,400 compounds, 1% hits;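 active = replicate-average signal at least 3 plate SD below neutral wells, shown as high inhibition, flagging enzyme-inhibiting false positives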;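 also: 0% = DMSO wells with enzyme and 100% = wells lacking enzyme; higher means stronger loss of beta-gal luminescence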
# Starred values were filed as active, the others as inactive; / = no result shown.
SMILES,CXCR6 inh,m5-HT2A agonist,APJ antag,CCR6 antagonist,EBI2 block,APJ agonist,EBI2 conf,EBI2 agonist,bGal cs
O=C1C=C(c2ccc3ncccc3c2)C[C@@H](c2ccc(Cl)cc2)C1,10,2,-1,20,87*,-6,75*,-1,-8
CC(C)(C)NC(=O)C1c2ccccc2OCC(=O)N1Cc1ccccc1 (stereo not given),3,8,/,/,-7,/,/,/,/
CCOc1ccc(NC(=O)c2cc3ccccc3cc2O)cc1,-23,-2,-44,-3,6,2,/,/,/
CCC(C)c1ccc(NC(=S)Nc2ccc(OC)cc2)cc1 (stereo not given),7,6,-6,9,53*,-1,49,2,4
CCCCC[C@@H](C)N1C[C@@H](COCc2ccccc2)Oc2cc(N3CC[C@@H](O)C3)ccc2S1(=O)=O,11,-2,/,/,45*,/,21,-2,-11
COc1ccc(-n2c(Cc3cccn3C)nnc2SCC(=O)Nc2cccc(Cl)c2)cc1,5,0,4,-7,47*,-2,23,-1,9
Cc1c(C(=O)NCc2ccccc2C(F)(F)F)sc(=O)n1Cc1ccc(F)cc1,6,0,/,/,9,/,/,/,/
COc1ccc(C2=NN(C(=O)CSc3nc(=O)n4cc(C)ccc4n3)C(c3ccc(C)cc3)C2)cc1 (stereo not given),9,8,23,11,63*,8,30,0,9
Cn1cccc1Cc1nnc(SCC(=O)Nc2ccc(F)cc2)n1CCc1ccccc1,0,-1,0,2,51*,0,34,1,2
COc1cccc(C2=CC(=O)C[C@H](c3ccc(Cl)cc3)C2)c1,6,8,1,29,46*,-2,32,0,11
CN(Cc1ccccc1)C(=O)[C@@H]1CCCN1C(=O)[C@@H]1CCCN1C(=O)c1cccc(Cl)c1,4,6,/,/,-7,/,/,/,/
CS(=O)(=O)c1nc(-c2ccccc2)cc(-c2ccccc2)c1C#N,10,2,-26,5,56*,0,55*,0,9
COCCNC(=O)C1(C)CCCN(C(=O)c2cc(F)cc(F)c2)C1 (stereo not given),-1,2,/,/,2,/,/,/,/
C[C@H](c1ccccc1)N1C[C@H](COCc2ccccc2)Oc2cc(N3CCC[C@H]3C(N)=O)ccc2S1(=O)=O,4,-6,/,/,3,/,/,/,/
OCC1(Cc2ccc(Cl)cc2)CCN(Cc2ccccc2F)CC1,-6,3,-8,-2,2,-2,/,/,/
CN(Cc1ccccc1)C(=O)[C@@H]1CCCN1C(=O)OC(C)(C)C,8,4,/,/,-11,/,/,/,/
O=C(Nc1ccccc1-c1ccccc1)c1ccc(Cl)c([N+](=O)[O-])c1,-12,3,7,22,53*,-1,38,0,-1
CC(C(=O)NC1CCCC1)n1c(C2CC2)nc2ccccc21 (stereo not given),/,1,/,/,-15,/,/,/,/
CCOC(=O)N1CCN(C(=O)/C=C/c2ccc([N+](=O)[O-])cc2)CC1,-6,2,17,-6,80*,1,58*,0,7
O=C1C=C(c2cc(C(F)(F)F)cc(C(F)(F)F)c2)C[C@@H](c2ccc(Cl)cc2)C1,6,-1,11,5,60*,-1,37,-1,-15
COC(=O)[C@]12CCCCC=C1N(Cc1ccco1)C(=O)[C@H](CC(=O)NCc1ccc(C)o1)C2,-2,1,/,/,-5,/,/,/,/
CC1([N+](=O)[O-])COC(c2cccc3ccccc23)OC1 (stereo not given),-7,-2,/,3,0,/,/,/,/
COc1cccc(C(NC(C)=O)c2nc(-c3cccc(O)c3)cs2)c1 (stereo not given),-2,12,/,/,5,/,/,/,/
